According to BindingDB's records for doi:10.1021/jm100027p (Emory University, 2010):

Key:
[1] = molecular target: Glutamate receptor ionotropic, NMDA 1/2B (Rattus norvegicus, UniProt Q00960+P35439); test: Antagonist activity at rat recombinant NR1-NR2B receptor expressed in Xenopus oocytes at holding potential of -40mV by two-electrode voltage-clamp electrophysiology
In short: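 Oocytes expressed rat NR1-1a/NR2B and were held at −40 mV, 23°C, pH 7.4 HEPES-buffered saline. Currents were activated by 100 μM glutamate plus 30 μM glycine. 5-7 inhibitor concentrations were tested, ≥4 oocytes each, normalized to control. IC50 came from Hill fits, minimum fixed at 0 unless indicated. Responses >75% of control at 100 μM were reported as >300 μM.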

[2] = molecular target: Glutamate receptor ionotropic, NMDA 1/2C (Rattus norvegicus, UniProt Q00961+P35439); test: Antagonist activity at rat recombinant NR1-NR2C receptor expressed in Xenopus oocytes at holding potential of -40mV by two-electrode voltage-clamp electrophysiology
In short: (§1)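 Oocytes expressing rat NR1-1a with NR2A, NR2B, NR2C or NR2D, clamped at −40 mV in Ba2+/HEPES recording solution pH 7.4, 23°C. Current evoked by 100 μM glutamate plus 30 μM glycine. Final DMSO 0.05-0.5%, 5-7 inhibitor concentrations, ≥4 oocytes each. IC50 from Hill fit of normalized mean composite data. […] Some NR2A oocytes given BAPTA-AM or K-BAPTA.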

[3] = molecular target: Glutamate receptor ionotropic, NMDA 1/2A (Rattus norvegicus, UniProt Q00959+P35439); test: Antagonist activity at rat recombinant NR1-NR2A receptor expressed in Xenopus oocytes at holding potential of -40mV by two-electrode voltage-clamp electrophysiology; in short: as §1
[4] = molecular target: Glutamate receptor 1 (Rattus norvegicus, UniProt P19490); test: Antagonist activity at rat recombinant GLuR1 expressed in Xenopus oocytes assessed as inhibition of glutamate-induced current by two-electrode voltage-clamp electrophysiology
In short: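 Two-electrode voltage clamp at −40 mV on Xenopus oocytes expressing rat GluR1, perfused with 90 NaCl, 1.0 KCl, 0.5 BaCl2, 0.005 EDTA, 10 HEPES (mM), pH 7.4, 23°C; activated by 100 μM glutamate. From 20 mM DMSO stocks, 5-7 concentrations, ≥4 oocytes each. Hill fit to mean composite curves normalized to control, minimum usually fixed at 0. Response >75% at 100 μM reported as >300 μM.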

Chain of Glutamate receptor 1 (P19490 whole entry, the tested form may be a part): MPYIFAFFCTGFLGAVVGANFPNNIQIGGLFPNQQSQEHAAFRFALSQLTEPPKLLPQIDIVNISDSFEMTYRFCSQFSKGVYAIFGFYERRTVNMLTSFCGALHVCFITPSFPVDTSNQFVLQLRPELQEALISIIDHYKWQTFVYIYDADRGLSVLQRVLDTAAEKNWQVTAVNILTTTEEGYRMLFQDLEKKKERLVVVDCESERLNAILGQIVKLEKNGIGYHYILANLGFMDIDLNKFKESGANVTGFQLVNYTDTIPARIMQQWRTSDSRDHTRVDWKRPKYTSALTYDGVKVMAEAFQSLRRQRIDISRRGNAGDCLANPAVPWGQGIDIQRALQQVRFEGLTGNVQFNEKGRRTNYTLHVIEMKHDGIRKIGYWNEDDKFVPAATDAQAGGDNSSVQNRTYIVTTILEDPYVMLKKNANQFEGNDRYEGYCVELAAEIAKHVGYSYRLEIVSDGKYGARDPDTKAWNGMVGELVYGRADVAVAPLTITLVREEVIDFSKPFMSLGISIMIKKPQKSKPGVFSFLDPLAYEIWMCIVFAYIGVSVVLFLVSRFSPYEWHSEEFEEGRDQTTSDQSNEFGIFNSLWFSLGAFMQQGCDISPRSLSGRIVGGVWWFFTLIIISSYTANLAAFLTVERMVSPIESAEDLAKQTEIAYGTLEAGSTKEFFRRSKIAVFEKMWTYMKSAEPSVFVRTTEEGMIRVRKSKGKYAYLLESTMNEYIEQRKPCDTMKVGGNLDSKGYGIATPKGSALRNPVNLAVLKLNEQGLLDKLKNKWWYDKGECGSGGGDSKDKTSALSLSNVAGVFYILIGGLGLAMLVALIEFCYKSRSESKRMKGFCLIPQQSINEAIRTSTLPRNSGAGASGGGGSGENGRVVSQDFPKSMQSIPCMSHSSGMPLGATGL
Chain of Glutamate receptor ionotropic, NMDA 1/2C (Q00961 whole entry, other chains not shown): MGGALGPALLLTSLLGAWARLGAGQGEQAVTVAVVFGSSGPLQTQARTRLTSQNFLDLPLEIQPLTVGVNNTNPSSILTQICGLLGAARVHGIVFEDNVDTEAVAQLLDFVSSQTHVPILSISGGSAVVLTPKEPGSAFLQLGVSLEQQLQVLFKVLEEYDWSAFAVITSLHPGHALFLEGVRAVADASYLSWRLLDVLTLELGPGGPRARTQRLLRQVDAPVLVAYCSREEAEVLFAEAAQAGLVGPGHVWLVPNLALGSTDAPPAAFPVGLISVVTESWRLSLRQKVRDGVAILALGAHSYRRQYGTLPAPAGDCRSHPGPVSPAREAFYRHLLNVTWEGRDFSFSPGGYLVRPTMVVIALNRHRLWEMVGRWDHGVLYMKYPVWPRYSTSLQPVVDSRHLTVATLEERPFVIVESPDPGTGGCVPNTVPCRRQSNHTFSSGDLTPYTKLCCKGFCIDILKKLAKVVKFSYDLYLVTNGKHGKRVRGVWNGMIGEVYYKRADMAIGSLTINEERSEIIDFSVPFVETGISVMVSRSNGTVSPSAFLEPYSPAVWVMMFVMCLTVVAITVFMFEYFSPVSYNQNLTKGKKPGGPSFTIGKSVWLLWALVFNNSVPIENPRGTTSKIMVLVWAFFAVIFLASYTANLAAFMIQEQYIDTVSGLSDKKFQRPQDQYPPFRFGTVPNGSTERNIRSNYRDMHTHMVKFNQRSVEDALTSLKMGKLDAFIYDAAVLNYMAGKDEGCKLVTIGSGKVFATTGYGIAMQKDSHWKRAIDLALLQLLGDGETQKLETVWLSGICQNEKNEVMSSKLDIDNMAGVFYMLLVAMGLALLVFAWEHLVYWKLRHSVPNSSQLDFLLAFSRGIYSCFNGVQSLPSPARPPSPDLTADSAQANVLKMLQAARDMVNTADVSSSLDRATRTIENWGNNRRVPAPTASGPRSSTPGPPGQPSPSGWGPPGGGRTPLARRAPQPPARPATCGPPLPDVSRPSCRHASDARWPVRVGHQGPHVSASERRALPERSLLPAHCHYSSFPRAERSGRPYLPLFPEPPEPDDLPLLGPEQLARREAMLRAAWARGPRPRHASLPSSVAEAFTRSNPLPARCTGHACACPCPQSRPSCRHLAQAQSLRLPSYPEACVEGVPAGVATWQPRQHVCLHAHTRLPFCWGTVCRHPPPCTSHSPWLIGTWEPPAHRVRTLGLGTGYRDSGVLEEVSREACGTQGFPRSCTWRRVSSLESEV
Chain of Glutamate receptor ionotropic, NMDA 1/2B (Q00960 whole entry, other chains not shown): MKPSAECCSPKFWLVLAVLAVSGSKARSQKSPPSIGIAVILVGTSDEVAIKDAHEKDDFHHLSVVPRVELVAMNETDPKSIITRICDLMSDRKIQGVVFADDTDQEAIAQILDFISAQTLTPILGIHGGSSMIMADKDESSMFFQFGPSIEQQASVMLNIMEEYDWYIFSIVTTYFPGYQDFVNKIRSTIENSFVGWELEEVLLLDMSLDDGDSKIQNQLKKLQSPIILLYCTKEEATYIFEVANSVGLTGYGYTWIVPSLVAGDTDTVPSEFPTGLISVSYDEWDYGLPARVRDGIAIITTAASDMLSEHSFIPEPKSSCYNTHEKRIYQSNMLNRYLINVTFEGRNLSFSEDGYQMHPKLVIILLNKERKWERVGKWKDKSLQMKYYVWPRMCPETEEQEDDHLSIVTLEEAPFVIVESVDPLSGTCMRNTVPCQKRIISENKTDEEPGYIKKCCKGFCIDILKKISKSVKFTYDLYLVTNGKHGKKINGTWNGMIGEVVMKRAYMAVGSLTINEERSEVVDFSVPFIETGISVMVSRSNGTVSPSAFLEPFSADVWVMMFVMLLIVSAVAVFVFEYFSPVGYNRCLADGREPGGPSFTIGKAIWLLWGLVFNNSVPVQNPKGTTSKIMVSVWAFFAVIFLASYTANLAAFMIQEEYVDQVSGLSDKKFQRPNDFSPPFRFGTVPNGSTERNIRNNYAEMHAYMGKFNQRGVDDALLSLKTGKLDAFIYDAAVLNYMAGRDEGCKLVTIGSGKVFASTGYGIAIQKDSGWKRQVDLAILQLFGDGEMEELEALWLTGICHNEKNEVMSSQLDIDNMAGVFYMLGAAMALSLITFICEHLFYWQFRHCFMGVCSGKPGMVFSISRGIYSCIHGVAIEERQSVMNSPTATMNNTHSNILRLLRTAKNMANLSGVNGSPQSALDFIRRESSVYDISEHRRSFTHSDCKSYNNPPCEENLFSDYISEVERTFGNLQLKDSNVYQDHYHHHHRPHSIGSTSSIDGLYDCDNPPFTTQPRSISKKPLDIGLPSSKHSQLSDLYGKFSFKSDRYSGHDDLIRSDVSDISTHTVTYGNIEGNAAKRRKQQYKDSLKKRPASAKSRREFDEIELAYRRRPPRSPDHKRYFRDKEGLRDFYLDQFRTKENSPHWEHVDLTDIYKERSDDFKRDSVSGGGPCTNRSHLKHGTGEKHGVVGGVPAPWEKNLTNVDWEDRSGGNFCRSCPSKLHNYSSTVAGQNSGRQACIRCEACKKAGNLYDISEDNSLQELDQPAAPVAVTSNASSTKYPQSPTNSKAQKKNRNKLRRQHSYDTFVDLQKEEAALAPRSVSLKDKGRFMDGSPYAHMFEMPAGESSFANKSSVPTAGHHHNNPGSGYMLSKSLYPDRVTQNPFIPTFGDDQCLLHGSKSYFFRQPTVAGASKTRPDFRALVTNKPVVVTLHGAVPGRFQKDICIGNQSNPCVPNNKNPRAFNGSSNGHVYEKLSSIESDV
Chain of Glutamate receptor ionotropic, NMDA 1/2A (Q00959 whole entry, other chains not shown): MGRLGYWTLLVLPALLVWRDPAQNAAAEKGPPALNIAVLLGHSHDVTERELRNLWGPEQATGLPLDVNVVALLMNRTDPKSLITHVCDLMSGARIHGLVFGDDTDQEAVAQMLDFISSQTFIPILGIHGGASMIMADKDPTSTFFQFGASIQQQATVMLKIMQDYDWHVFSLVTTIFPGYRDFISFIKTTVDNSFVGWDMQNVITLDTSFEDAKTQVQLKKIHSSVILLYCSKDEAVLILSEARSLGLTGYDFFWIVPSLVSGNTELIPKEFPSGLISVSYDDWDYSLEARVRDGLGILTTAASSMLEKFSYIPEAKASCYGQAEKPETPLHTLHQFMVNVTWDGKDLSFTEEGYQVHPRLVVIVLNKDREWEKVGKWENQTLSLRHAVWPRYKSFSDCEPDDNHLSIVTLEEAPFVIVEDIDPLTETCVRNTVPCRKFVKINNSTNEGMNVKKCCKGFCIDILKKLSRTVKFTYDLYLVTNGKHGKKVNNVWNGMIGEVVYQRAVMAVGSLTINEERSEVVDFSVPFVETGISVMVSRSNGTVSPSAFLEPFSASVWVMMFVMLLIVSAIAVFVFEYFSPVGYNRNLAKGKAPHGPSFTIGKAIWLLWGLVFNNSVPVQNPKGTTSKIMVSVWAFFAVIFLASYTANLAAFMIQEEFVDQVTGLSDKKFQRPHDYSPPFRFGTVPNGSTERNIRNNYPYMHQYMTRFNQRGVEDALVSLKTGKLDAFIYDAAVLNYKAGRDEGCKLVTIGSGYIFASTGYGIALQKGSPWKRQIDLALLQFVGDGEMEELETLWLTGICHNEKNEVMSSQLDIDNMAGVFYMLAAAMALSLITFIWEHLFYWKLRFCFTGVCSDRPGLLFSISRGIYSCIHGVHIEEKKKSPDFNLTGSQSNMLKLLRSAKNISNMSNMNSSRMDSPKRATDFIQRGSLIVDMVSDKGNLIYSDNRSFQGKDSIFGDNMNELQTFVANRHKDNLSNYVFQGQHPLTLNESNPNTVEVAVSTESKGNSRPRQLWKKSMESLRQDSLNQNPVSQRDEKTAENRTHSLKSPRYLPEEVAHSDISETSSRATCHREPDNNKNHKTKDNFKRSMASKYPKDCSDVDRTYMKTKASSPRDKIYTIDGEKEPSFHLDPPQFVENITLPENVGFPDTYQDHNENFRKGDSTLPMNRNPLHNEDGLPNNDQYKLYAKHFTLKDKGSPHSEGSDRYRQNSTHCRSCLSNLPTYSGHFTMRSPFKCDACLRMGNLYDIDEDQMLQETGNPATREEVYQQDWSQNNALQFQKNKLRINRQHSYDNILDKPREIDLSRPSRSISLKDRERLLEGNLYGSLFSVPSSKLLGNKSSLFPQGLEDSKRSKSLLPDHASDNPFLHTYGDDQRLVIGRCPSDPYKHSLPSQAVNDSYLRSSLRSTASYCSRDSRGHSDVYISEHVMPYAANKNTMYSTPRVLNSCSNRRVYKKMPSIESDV

Question: Which results are given for `O=C(O)c1ccc(-n2c(/C=C/c3cccc([N+](=O)[O-])c3)nc3ccc(Cl)cc3c2=O)cc1` [(E)-4-(6-Chloro-2-(3-nitrostyryl)-4-oxoquinazolin-3(4H)-yl)-benzoic Acid]?
Answer: IC50 [1]: 13 µM; IC50 [2]: 2 µM; IC50 [3]: 16 µM; IC50 [4]: 7 µM
